{"source": "ChEMBL document CHEMBL1949558", "about": "“Hypoxylonols C-F, benzo[j]fluoranthenes from Hypoxylon truncatum” (J Nat Prod, 2012)", "key": {"[1]": {"assay": "Antiangiogenic activity in HUAEC assessed as inhibition of cell proliferation after 72 hrs by MTT assay", "assay_type": "functional", "settings": "Homo sapiens", "procedure,_shortened": "(§1)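 Cells were purchased and seeded at 3000/well on collagen-coated plates for 3 h at 37 °C, 5% CO2: HUVECs in EGM-2, HUAECs in EGM-2MV. The medium was then swapped to 1% FBS-EBM-2 for 21 h. VEGF (1 nM) and samples were added for 72 h. Proliferation was read with WST-8 at 450 nm, and inhibition was expressed as IC50.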"}, "HUVEC": {"tested_on": "HUVEC", "assay": "Antiangiogenic activity in HUVEC assessed as inhibition of cell proliferation after 72 hrs by MTT assay", "assay_type": "functional, cell-based", "settings": "Homo sapiens", "procedure,_shortened": "as §1"}}, "data": [{"smiles": "CCO[C@H]1C[C@H](O)C2=C3c4cccc(O)c4C(=O)C[C@@H]3c3ccc(O)c1c32", "note": "[HYPOXYLONOL A]", "values": [{"measurement": "IC50", "setting": "[1]", "value": 16, "unit": "µM"}, {"measurement": "IC50", "setting": "HUVEC", "value": 15, "unit": "µM"}]}, {"smiles": "O=C1C[C@H]2C(=C3c4c2ccc(O)c4[C@@H](O)C[C@@H]3O)c2cccc(O)c21", "note": "[HYPOXYLONOL C]", "values": [{"measurement": "IC50", "setting": "[1]", "value": 16, "unit": "µM"}, {"measurement": "IC50", "setting": "HUVEC", "value": 21, "unit": "µM"}]}, {"smiles": "O=C1C[C@H]2C(=C3c4c2ccc(O)c4[C@H](O)C[C@@H]3O)c2cccc(O)c21", "note": "[HYPOXYLONOL F]", "values": [{"measurement": "IC50", "setting": "[1]", "value": 14, "unit": "µM"}, {"measurement": "IC50", "setting": "HUVEC", "value": 17, "unit": "µM"}]}, {"smiles": "CCO[C@@H]1C[C@H](O)C2=C3c4cccc(O)c4C(=O)C[C@@H]3c3ccc(O)c1c32", "note": "[HYPOXYLONOL D]", "values": [{"measurement": "IC50", "setting": "[1]", "value": 6.1, "unit": "µM"}, {"measurement": "IC50", "setting": "HUVEC", "value": 6.9, "unit": "µM"}]}, {"smiles": "CO[C@H]1C[C@H](O)C2=C3c4cccc(O)c4C(=O)C[C@@H]3c3ccc(O)c1c32", "note": "[HYPOXYLONOL B]", "values": [{"measurement": "IC50", "setting": "[1]", "value": 24, "unit": "µM"}, {"measurement": "IC50", "setting": "HUVEC", "value": 24, "unit": "µM"}]}, {"smiles": "CO[C@@H]1C[C@H](O)C2=C3c4cccc(O)c4C(=O)C[C@@H]3c3ccc(O)c1c32", "note": "[HYPOXYLONOL E]", "values": [{"measurement": "IC50", "setting": "[1]", "value": 4.1, "unit": "µM"}, {"measurement": "IC50", "setting": "HUVEC", "value": 7.4, "unit": "µM"}]}]}
